Most compounds without a hit are left out; they make up all but 1.6% or so of the library.
HKDC1 inhibitor: HKDC1 hexokinase inhibitors, primary screen, biochemical, fluorescence, uHTS. recombinant HKDC1, G6PDH/diaphorase resazurin coupled fluorescence. inhibition, % at 20 µM. 340,000 tested, 0.16% active;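 active = inhibition above about 35% when tested at 20 µM, limit read from the data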
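test system = in-house recombinant HK5 (HKDC1) enzyme | amount = HKDC1 at 5 µg/mL | control set = DMSO-enzyme wells negative, buffer-substituted wells positive | compound = one dose of 20 µM, 1% DMSO | schedule = reaction time 90 min, room temperature, protected from light | technique = resorufin fluorescence at 613 nm | reagent = glucose with 1 mM ATP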
T cell HTS: modulators of CD8 T cell-vesicle binding, primary screen, mouse 2C CD8+ T cells, flow cytometry; 2C CD8+ T cell-vesicle binding; hits give low values; response (vesicle binding), % at 7 µM; 330,000 tested, 0.068% active; AID 2052, 2009;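 active = response, share of CD8 T cells binding vesicles, and their 90th percentile fluorescence all below set limits, cut at about 80% in these data, passing the limit was not always enough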;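 also: values below 100% mean blocked vesicle binding to the CD8+ T cells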
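Also added: QL9-peptide-loaded Drosophila micro-vesicles bearing Ld, ICAM-1 and B7-1; Test system: purified 2C TCR transgenic mouse naive CD8+ T cells; Measured by: cytometric PE anti-B7-1 and Alexa647 anti-CD8 signals after 1% paraformaldehyde fixation; Timing: binding step 1.5 h, 37 °C, antibody labelling 20 min, ice.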
PfG6PD inh: PfG6PD enzyme inhibitors, primary screen, biochemical, fluorescence intensity, uHTS; glucose-6-phosphate dehydrogenase-6-phosphogluconolactonase (Plasmodium falciparum 3D7); PfGluPho enzyme, NADPH resazurin-diaphorase fluorescence; inhibition, % at 20 µM; 350,000 tested, 0.78% active; AID 504690, 2011;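 active = inhibition reaching at least a set limit at 20 µM in the primary screen, cut at about 59% in these data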
PKA-R2B activ: activators of PKA-R2B holoenzyme, primary screen, biochemical, fluorescence polarization, Cy5-IP20, human; PKA-R2B holoenzyme dissociation; R2B truncated from residue 108, S112A mutant; 0% DMSO only, 100% 113 µM cGMP; AID 504700, 2011; cAMP-dependent protein kinase catalytic subunit beta (Homo sapiens) + cAMP-dependent …; activation, % at 11.4 µM; 340,000 tested, 0.079% active;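 active = activation above a cutoff set at the mean over all compounds plus 3 SD, cut at about 18% in these data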;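 also: higher means more holoenzyme dissociation and a rise in polarization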
PKA-R1A activ: activators of PKA-R1A holoenzyme, primary screen, biochemical, fluorescence polarization, Cy5-IP20, bovine R1A, mouse PKAc. 340,000 tested, 0.083% active. PKA-R1A dissociation; scaled: DMSO 0%, 113 µM cGMP 100%. activation, % at 11.4 µM. cAMP-dependent protein kinase type I-alpha regulatory subunit (Bos taurus) + …;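 active = percent activation above the mean of all tested compounds plus 3 SD, cut at about 19% in these data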;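 also: higher means more PKAc released from R1A so a rise in polarization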
ATG4B inhibitor: ATG4B protease inhibitors, primary screen, biochemical, fluorescence, uHTS. Cysteine protease ATG4B (Homo sapiens), Q9Y4P1. ATG4B cleavage of LC3-PLA2, NBD-HPC fluorescence, 1 h. inhibition, % at 8.33 µM. 340,000 tested, 0.51% active. AID 504462, 2011; in the data active = inhibition above about 40%
Target sequence (Q9Y4P1 whole entry, looked up): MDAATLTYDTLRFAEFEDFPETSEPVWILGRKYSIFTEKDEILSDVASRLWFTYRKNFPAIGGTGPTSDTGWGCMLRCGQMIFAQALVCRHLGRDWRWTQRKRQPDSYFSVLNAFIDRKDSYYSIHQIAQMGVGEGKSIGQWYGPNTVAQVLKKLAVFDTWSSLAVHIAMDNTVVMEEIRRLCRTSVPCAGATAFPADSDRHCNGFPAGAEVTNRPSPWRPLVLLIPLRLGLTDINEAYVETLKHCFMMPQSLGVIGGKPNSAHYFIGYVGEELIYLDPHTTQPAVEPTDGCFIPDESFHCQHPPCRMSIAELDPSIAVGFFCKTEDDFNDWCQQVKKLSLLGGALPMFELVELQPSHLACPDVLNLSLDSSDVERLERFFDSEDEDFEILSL
HKDC1 act conf2: HKDC1 hexokinase activators, confirmation, biochemical, single concentration; shares compounds with HKDC1 inhibitor; recombinant HKDC1, G6PDH/diaphorase resazurin fluorescence; hits give low values; inhibition, % at 20 µM; 740 tested, 14% active; AID 504708, 2011;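 active = inhibition at or below a set negative limit, negative inhibition meaning the enzyme was activated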
Hits are given with their value.

Screening O=C1NC(=O)C(=Cc2ccc(-c3ccc(Cl)cc3)o2)C(=O)N1 returned HKDC1 inhibitor inactive, T cell HTS inactive, PfG6PD inh 77, PKA-R2B activ inactive, PKA-R1A activ inactive and ATG4B inhibitor inactive.
For COC(=O)C1=C(c2ccc(F)cc2OCc2ccccc2)C[C@@H]2CC[C@H]1N2C(=O)NCCCc1ccccc1 the results were HKDC1 inhibitor inactive, T cell HTS inactive, PfG6PD inh inactive, PKA-R2B activ inactive, PKA-R1A activ inactive and ATG4B inhibitor inactive.
Cc1ccsc1/C=C1\C(=O)NC(=S)N(C)C1=O was read as HKDC1 inhibitor inactive, T cell HTS inactive, PfG6PD inh inactive, PKA-R2B activ inactive, PKA-R1A activ inactive and ATG4B inhibitor inactive.
`CN1C(=O)/C(=C/c2ccc(Cl)s2)C(=O)NC1=S` gave HKDC1 inhibitor inactive, T cell HTS inactive, PfG6PD inh 63, PKA-R2B activ inactive, PKA-R1A activ inactive and ATG4B inhibitor inactive.
Screening CCn1nc(-c2ccccc2)nc2c(=O)n(C)c(=O)nc1-2 returned HKDC1 inhibitor inactive, T cell HTS inactive, PfG6PD inh 95, PKA-R2B activ inactive, PKA-R1A activ inactive and ATG4B inhibitor 80.
O=C1NC(=O)C(=Cc2ccc(-c3ccc(S(=O)(=O)N4CCOCC4)cc3)o2)C(=O)N1 was read as HKDC1 inhibitor inactive, T cell HTS inactive, PfG6PD inh 73, PKA-R2B activ inactive, PKA-R1A activ inactive and ATG4B inhibitor inactive.
`CC(=O)c1ccc2c(c1)C1C(Cl)C(Sc3ccccc3[N+](=O)[O-])CC1C(c1ccccc1[N+](=O)[O-])N2` (configuration not stated) gave HKDC1 inhibitor inactive, T cell HTS inactive, PfG6PD inh 59, PKA-R2B activ inactive, PKA-R1A activ inactive and ATG4B inhibitor inactive.
For O=C1CC=C2C3CC4N(CCC45c4cc(O)c(O)cc4N1C25)CC3=CCBr (configuration not stated) the results were HKDC1 inhibitor 45, PfG6PD inh 126, PKA-R2B activ inactive, PKA-R1A activ inactive, ATG4B inhibitor inactive and HKDC1 act conf2 inactive.
Screening COc1cc(OC)c2c(c1)O[C@@H](c1ccc(OC)c(OC)c1)[C@H](O)C2 returned HKDC1 inhibitor inactive, T cell HTS inactive, PfG6PD inh inactive, PKA-R2B activ inactive, PKA-R1A activ inactive and ATG4B inhibitor inactive.
Screening O=C1C=CC(=O)C=C1 returned HKDC1 inhibitor 48, T cell HTS inactive, PfG6PD inh inactive, PKA-R2B activ inactive, PKA-R1A activ inactive and ATG4B inhibitor inactive.
For CC1=Nc2ccccc2/C1=C/c1c(O)[nH]c(=O)[nH]c1=O the results were HKDC1 inhibitor inactive, T cell HTS inactive, PfG6PD inh inactive, PKA-R2B activ inactive, PKA-R1A activ inactive and ATG4B inhibitor inactive.
For O=C1NC(=O)C(=Cc2ccc(-c3ccc(F)cc3O)o2)C(=O)N1 the results were HKDC1 inhibitor inactive, T cell HTS inactive, PfG6PD inh inactive, PKA-R2B activ inactive, PKA-R1A activ inactive and ATG4B inhibitor inactive.
`CS(=O)(=O)CCN1CC2CCCC(C2)C1` gave HKDC1 inhibitor inactive, PfG6PD inh inactive, PKA-R2B activ inactive, PKA-R1A activ inactive and ATG4B inhibitor inactive.
CCOC(=O)CC(NC(=O)C(Cc1ccc(N(CCCl)CCCl)cc1)NC(C)=O)C(=O)OCC (configuration not stated) was read as HKDC1 inhibitor inactive, T cell HTS 33, PfG6PD inh inactive, PKA-R2B activ inactive, PKA-R1A activ inactive and ATG4B inhibitor inactive.
For N#CC1c2ccccc2C=CN1C(=O)c1ccc(N(CCCl)CCCl)cc1 (configuration not stated) the results were PfG6PD inh inactive, PKA-R2B activ inactive and PKA-R1A activ inactive.
`CCCCCCC(C)(C)c1ccc([C@@H]2C[C@H](O)CC[C@H]2CCCO)c(O)c1` gave HKDC1 inhibitor inactive, T cell HTS inactive, PfG6PD inh inactive, PKA-R2B activ inactive, PKA-R1A activ inactive and ATG4B inhibitor inactive.
O=S(=O)(O)C(=Cc1ccccc1)c1ccccc1 (tested in a mixture with another compound) was read as HKDC1 inhibitor inactive, PfG6PD inh inactive, PKA-R2B activ inactive, PKA-R1A activ inactive and ATG4B inhibitor inactive.
CCCCn1c(=O)c(C(=O)NCc2ccncc2)c(O)c2ccccc21 was read as HKDC1 inhibitor inactive, T cell HTS 78, PfG6PD inh inactive, PKA-R2B activ inactive, PKA-R1A activ inactive and ATG4B inhibitor inactive.
O=C1NC(=O)C(=Cc2ccc(N3CCOCC3)cc2)C(=O)N1 was read as HKDC1 inhibitor inactive, T cell HTS inactive, PfG6PD inh inactive, PKA-R2B activ inactive, PKA-R1A activ inactive and ATG4B inhibitor inactive.
CCOP(=O)(OCC)C(O)c1ccc(OC)cc1 (configuration not stated) was read as HKDC1 inhibitor inactive, T cell HTS inactive, PfG6PD inh inactive and ATG4B inhibitor inactive.
For COc1ccc(/C=C2\C(=O)NC(=S)N(C)C2=O)cc1C the results were HKDC1 inhibitor 36, T cell HTS inactive, PfG6PD inh inactive, PKA-R2B activ inactive, PKA-R1A activ inactive and ATG4B inhibitor 56.
Screening CN1CC[C@@]2(C)c3cc(O)ccc3N(C)C2O1 (some centres not stated) returned HKDC1 inhibitor inactive, T cell HTS inactive, PfG6PD inh 64, PKA-R2B activ inactive, PKA-R1A activ inactive and ATG4B inhibitor inactive.
For NC(=O)Cn1cc(C(=O)c2ccccc2)c2ccccc21 the results were HKDC1 inhibitor inactive, T cell HTS inactive, PfG6PD inh inactive, PKA-R2B activ inactive, PKA-R1A activ inactive and ATG4B inhibitor inactive.
Cc1nn(CCC#N)c2c1P(=S)(N1CCCC1)OC(c1ccc(F)cc1)=N2 (configuration not stated) was read as HKDC1 inhibitor inactive, T cell HTS inactive, PfG6PD inh 65, PKA-R2B activ inactive, PKA-R1A activ inactive and ATG4B inhibitor inactive.
O=c1[nH]c(O)c(/C=C2/C=CC(c3cc(Cl)ccc3Cl)=N2)c(=O)[nH]1 was read as HKDC1 inhibitor 40, T cell HTS inactive, PfG6PD inh inactive, PKA-R2B activ inactive, PKA-R1A activ inactive and ATG4B inhibitor inactive.
